Data published in ChEMBL document CHEMBL1124180, “Asymmetric synthesis and properties of the enantiomers of the antibacterial agent 7-(3-aminopyrrolidin-1-yl)-1-(2,4-difluorophenyl)-1,4-dihydro-6- fluoro-4-oxo-1,8-naphthyridine-3-carboxylic acid hydrochloride” (J Med Chem, 1988).

Key:
[1] = Solubility in aqueous media urine, pH 6.3; format: physicochemical; settings: read-out: S
[2] = tested on: Veillonella parvula; assay: In vitro activity against Veillonella parvula (ATCC 10790); format: functional
Summary of the method: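 Anaerobic MICs measured by agar dilution on Wilkins-Chalgren agar.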

[3] = tested on: Micrococcus luteus; assay: In vitro activity against Micrococcus luteus (ATCC 9341); format: functional
Summary of the method: (§1)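 MIC determined by agar dilution on brain-heart infusion agar under aerobic conditions.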

[4] = tested on: Staphylococcus aureus; assay: In vitro activity against Staphylococcus aureus(45 RAR2); format: functional; summary of the method: as §1
[5] = tested on: Bacteroides fragilis; assay: In vitro activity against Bacteroides fragilis (SFM2906A); format: functional
Summary of the method: (§2)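 MIC determined under anaerobic conditions on Wilkins-Chalgren agar.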

[6] = tested on: Klebsiella aerogenes; assay: In vitro activity against Enterobacter aerogenes (ATCC 13048).; format: functional; summary of the method: as §1
[7] = tested on: Bacteroides fragilis; assay: In vitro activity against Bacteroides fragilis (105AT25285); format: functional; summary of the method: as §2
[8] = tested on: Phocaeicola vulgatus; assay: In vitro activity against Bacteroides vulgatus(SFBC 2375); format: functional; summary of the method: as §2
[9] = tested on: Pseudomonas aeruginosa; assay: In vitro activity against Pseudomonas aeruginosa (BMH10); format: functional; summary of the method: as §1
[10] = tested on: Thomasclavelia ramosa; assay: In vitro activity against Clostridium romosum (7); format: functional
[11] = tested on: Escherichia coli; assay: In vitro activity against Escherichia coli (SS).; format: functional
Summary of the method: (§3)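 MIC for aerobic bacteria, measured on brain-heart infusion agar.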

[12] = tested on: Escherichia coli; assay: In vitro activity against Escherichia coli (H560); format: functional; summary of the method: as §3
[13] = tested on: Prevotella melaninogenica; assay: In vitro activity against Bacteroides melaninogenicus (ATCC 25845).; format: functional; summary of the method: as §2
[14] = tested on: Staphylococcus epidermidis; assay: In vitro activity against Staphylococcus epidermidis (3519); format: functional; summary of the method: as §1
[15] = Solubility in aqueous media 0.15 N sulfate, pH 5.4; format: physicochemical; settings: read-out: S
[16] = tested on: Phocaeicola vulgatus; assay: In vitro activity against Bacteroides vulgatus(792); format: functional; summary of the method: as §2
[17] = tested on: Micrococcus luteus; assay: In vitro activity against Micrococcus luteus (ATCC 4698); format: functional; summary of the method: as §1
[18] = tested on: Enterococcus faecium; assay: In vitro activity against Enterococcus faecium (ATCC 8043).; format: functional; summary of the method: as §1
[19] = tested on: Providencia stuartii; assay: In vitro activity against Providencia stuartii (CMX 640); format: functional; summary of the method: as §1
[20] = tested on: Bacteroides fragilis; assay: In vitro activity against Bacteroides fragilis (SFM2975-7); format: functional; summary of the method: as §2
[21] = Solubility in aqueous media 0.15Nacetate, pH 6.1; format: physicochemical; settings: 0.15 N acetate, read-out: S
[22] = tested on: Staphylococcus aureus; assay: In vitro activity against Staphylococcus aureus(CMX 503A); format: functional; summary of the method: as §1
[23] = tested on: Bacteroides thetaiotaomicron; assay: In vitro activity against Bacteroides thetaiotaomicron (SFM2975-2); format: functional; summary of the method: as §2
[24] = tested on: Clostridium perfringens; assay: In vitro activity against Clostridium perfringens (788); format: functional
Summary of the method: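 MIC for anaerobic bacteria, measured on Wilkins-Chalgren agar.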

[25] = tested on: Peptoniphilus asaccharolyticus; assay: In vitro activity against Peptococcus asaccharolyticus (ATCC 14963).; format: functional; summary of the method: as §2
[26] = tested on: Staphylococcus aureus; assay: In vitro activity against Staphylococcus aureus(ATCC 6538P); format: functional; summary of the method: as §1
[27] = tested on: Streptococcus pyogenes; assay: In vitro activity against Streptococcus pyogenes (EES61); format: functional; summary of the method: as §1
[28] = tested on: Bacteroides fragilis; assay: In vitro activity against Bacteroides fragilis (784); format: functional; summary of the method: as §2
[29] = Solubility in aqueous media 0.1 N chloride, pH 6.5; format: physicochemical; settings: read-out: S
[30] = tested on: Acinetobacter sp.; assay: In vitro activity against Acinetobacter sp.(CMX 669).; format: functional; summary of the method: as §1
[31] = tested on: Klebsiella pneumoniae; assay: In vitro activity against Klebsiella pneumoniae (ATCC 8045).; format: functional; summary of the method: as §1
[32] = tested on: Bacteroides thetaiotaomicron; assay: In vitro activity against Bacteroides thetaiotaomicron (ATCC 29741); format: functional; summary of the method: as §2
[33] = tested on: Streptococcus agalactiae; assay: In vitro activity against Streptococcus agalactiae (CMX 508).; format: functional; summary of the method: as §1
[34] = tested on: Fusobacterium; assay: In vitro activity against Fusobacterium sp.(GS-10); format: functional; summary of the method: as §2
[35] = tested on: Mus musculus; assay: In vivo activity against Pseudomonas aeruginosa A5007 (100X LD50), administered sc( each compound tested at 3 doses with 10 animals); format: functional
Summary of the method: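 Mice were challenged intraperitoneally with the organism. The compound was given subcutaneously as a total dose split into equal portions at 1 and 5 h post-infection. Three doses were used, with 10 animals per dose.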

[36] = tested on: Prevotella bivia; assay: In vitro activity against Bacteroides bivius(B 6140); format: functional; summary of the method: as §2
[37] = Solubility in aqueous media urine, pH 5.1; format: physicochemical; settings: read-out: S

Cl.N[C@H]1CCN(c2nc3c(cc2F)c(=O)c(C(=O)O)cn3-c2ccc(F)cc2F)C1
solubility [1]: 20.7 µg/mL | MIC [2]: 0.25 µg/mL | MIC [3]: 0.78 µg/mL | MIC [4]: 0.05 µg/mL | MIC [5]: 0.25 µg/mL | MIC [6]: 0.05 µg/mL | MIC [7]: 0.25 µg/mL | MIC [8]: 0.25 µg/mL | MIC [9]: 0.05 µg/mL | MIC [10]: 0.5 µg/mL | MIC [11]: 0.002 µg/mL | MIC [12]: 0.01 µg/mL | MIC [13]: 0.5 µg/mL | MIC [14]: 0.05 µg/mL | solubility [15]: 8.7 µg/mL | MIC [16]: 0.5 µg/mL | MIC [17]: 0.78 µg/mL | MIC [18]: 0.1 µg/mL | MIC [19]: 1.56 µg/mL | MIC [20]: 0.5 µg/mL | solubility [21]: 4.1 µg/mL | MIC [22]: 0.05 µg/mL | MIC [23]: 1 µg/mL | MIC [24]: 0.12 µg/mL | MIC [25]: 0.12 µg/mL | MIC [26]: 0.02 µg/mL | MIC [27]: 0.1 µg/mL | MIC [28]: 0.25 µg/mL | solubility [29]: 4.5 µg/mL | MIC [30]: 0.05 µg/mL | MIC [31]: 0.01 µg/mL | MIC [32]: 0.5 µg/mL | MIC [33]: 0.2 µg/mL | MIC [34]: 0.25 µg/mL | ED50 [35]: 19.1 mg/kg | MIC [36]: 0.5 µg/mL | solubility [37]: 32.4 µg/mL
